Results reported in article PMC9540525 (Cancer, 2022).

Key:
[1] = system: advanced or unresectable solid tumors, including NENs and R/R NHL; test: Phase 1 study CC-90011-ST-001: efficacy; format: in vivo, human
Method in brief: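 Phase 1 open-label multicenter study; adults with advanced NENs or R/R NHL. Test compound given orally once weekly in 28-day cycles (expansion: 60 mg); reductions and interruptions of up to 4 weeks allowed. Investigator-assessed response: RECIST 1.1 (solid tumors), IWG (NHL), PCWG3 (neuroendocrine prostate); FDG PET or PET/CT confirmed CR in FDG-avid tumors. Two-sided 95% Clopper–Pearson CIs; Kaplan–Meier medians.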

[2] = Phase 1 study: plasma pharmacokinetics, noncompartmental analysis; format: in vivo, human
[3] = system: MMD gene expression in peripheral blood; test: Phase 1 study: MMD gene expression in peripheral blood; format: in vivo, human; details: dose expansion, 60 mg once per week
[4] = Phase 1 study: treatment duration, modification, exposure and disposition; format: in vivo, human; details: dose expansion, NEN cohort, n=16
[5] = dose escalation, cited from earlier work
[6] = system: solid tumor cell lines, including small cell lung cancer, and acute myeloid leukemia cell lines; details: solid tumor cell lines incl. SCLC, and AML cell lines; cited from earlier work

COc1ccc(-c2c(-c3ccc(C#N)c(F)c3)nc(N3CCC(N)CC3)n(C)c2=O)cc1F [CC‐90011]
Best overall response: CR ([1]; dose escalation, n = 50): 1 (2.0) no. (%)
Best overall response: NE ([1]; dose escalation, n = 50): 4 (8.0) no. (%)
Best overall response: PD ([1]; dose escalation, n = 50): 22 (44.0) no. (%)
Best overall response: PR ([1]; dose escalation, n = 50): 1 (2.0) no. (%)
Best overall response: SD ([1]; dose escalation, n = 50): 22 (44.0) no. (%)
Best overall response: SD ≥4 months ([1]; dose escalation, n = 50): 8 (16.0) no. (%)
CBR [95% CI] ([1]; dose escalation, n = 50): 20 [10.0–33.7] %
ORR [95% CI] ([1]; dose escalation, n = 50): 4 [0.5–13.7] %
mOS [95% CI] ([1]; dose escalation, n = 50): 7.8 [6.1–20.1] months
mPFS [95% CI] ([1]; dose escalation, n = 50): 3.4 [1.7–3.7] months
patients with NENs with SD lasting ≥6 months / >6 months ([1]; dose escalation, grade ≥2 NENs): seven
treatment cycle in which the patient with CR was still ongoing ([1]; dose escalation, one patient with R/R MZL, as of April 2022): 58 cycle
patients with bronchial NENs with SD after nine or more cycles ([1]; dose expansion): three
Best overall response: CR ([1]; dose expansion, n=19): 0 (0.0) no. (%)
Best overall response: NE ([1]; dose expansion, n=19): 2 (11.0) no. (%)
Best overall response: PD ([1]; dose expansion, n=19): 7 (37.0) no. (%)
Best overall response: PR ([1]; dose expansion, n=19): 0 (0.0) no. (%)
CBR [95% CI] ([1]; dose expansion, n=19): 37 [16.3–61.6] %
ORR [95% CI] ([1]; dose expansion, n=19): 0 [0.0–17.6] %
mOS [95% CI] ([1]; dose expansion, n=19): 15.6 [7.0, NE] months
mPFS [95% CI] ([1]; dose expansion, n=19): 1.8 [1.1–5.4] months
treatment cycle in which the patient with SD was still ongoing ([1]; dose expansion, one patient with bronchial NENs, as of April 2022): 46 cycle
median PFS ([1]; patients with bronchial NENs): 4.6 months
accumulation with repeat dosing based on the AUC ([2]; dose expansion, 60 mg once per week): Negligible accumulation
time of peak CC-90011 concentration after treatment, approximate median ([2]; dose expansion, NEN, n = 16, 60 mg once per week): ~4 h
terminal half-life ([2]; in words): long terminal half‐life
downregulation in MMD gene expression in the peripheral blood [3]: ≥ 50%
≥1 dose interruption due to AE [4]: 10 (63%) n (%)
dose-limiting toxicity [5]: Thrombocytopenia was the only dose‐limiting toxicity reported
maximum tolerated dose ([5]; once per week): 80 mg
nontolerated dose ([5]; once per week): 120 mg
recommended phase 2 dose (RP2D) ([5]; once per week): 60 mg
antiproliferative activity in vitro [6]: has antiproliferative activity in various solid tumor cell lines in vitro
